# Experimental data published in ChEMBL document CHEMBL4052679, “Design, synthesis and biological evaluation of novel indolin-2-ones as potent anticancer compounds” (Bioorg Med Chem Lett, 2017).
# Active and inactive are the calls of the source. The calls are words filed in the database; no cut-off is given here.
# Key:
# [1] = target: Cyclin-dependent kinase 2/cyclin E1 (Homo sapiens) (UniProt P24864+P24941); experiment: Inhibition of CDK2/Cyclin E1 (unknown origin) at 10 uM; assay type: protein-complex assay
# A2780 [2] = experiment: Growth inhibition of human A2780 cells incubated for 3 days by MTT assay; details: A2780, 72 h
# NCI-H1650 [3] = experiment: Growth inhibition of human NCI-H1650 cells incubated for 3 days by MTT assay; details: NCI-H1650, 72 h
# BGC-823 [4] = experiment: Growth inhibition of human BGC823 cells incubated for 3 days by MTT assay; details: BGC-823, 72 h
# HCT-116 [5] = experiment: Growth inhibition of human HCT116 cells incubated for 3 days by MTT assay; details: HCT-116, 72 h
# HepG2 [6] = experiment: Growth inhibition of human HepG2 cells incubated for 3 days by MTT assay; details: HepG2, 72 h
# [7] = target: CDK9/cyclin T1 (Homo sapiens) (UniProt O60563+P50750); experiment: Inhibition of CDK9/Cyclin T1 (unknown origin) at 10 uM; assay type: protein-complex assay
# HepG2 [8] = experiment: Growth inhibition of human HepG2 cells at 10 uM incubated for 3 days by MTT assay
# A2780 [9] = experiment: Growth inhibition of human A2780 cells at 10 uM incubated for 3 days by MTT assay
# HCT-116 [10] = experiment: Growth inhibition of human HCT116 cells at 10 uM incubated for 3 days by MTT assay
# NCI-H1650 [11] = experiment: Growth inhibition of human NCI-H1650 cells at 10 uM incubated for 3 days by MTT assay
# BGC-823 [12] = experiment: Growth inhibition of human BGC823 cells at 10 uM incubated for 3 days by MTT assay
# [13] = Growth inhibition of human KBVIN cells incubated for 3 days by SRB assay; assay type: functional, cell-based; details: 72 h
# Homo sapiens = species: Homo sapiens; experiment: Induction of microtubule destabilization in human MDA-MB-231 cells at 5 times IC50 incubated for 24 hrs by fluorescent microscopy; assay type: cell-based
# Method in brief: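 MDA-MB-231 cells treated 24 h alongside a DMSO control. Cells were fixed and immunostained for α-tubulin and phosphorylated histone H3, with DAPI for DNA. The microtubule network was judged in interphase cells (phospho-H3-negative) by confocal fluorescence microscopy with ×63 or ×40 objectives.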
# KB = experiment: Growth inhibition of human KB cells incubated for 3 days by SRB assay; assay type: functional, cell-based; details: 72 h
# MDA-MB-231 [14] = experiment: Induction of cell cycle arrest in human MDA-MB-231 cells assessed as increase in accumulation at G2/M phase at 5 times IC50 incubated for 24 hrs by propidium iodide staining based flow cytometry; assay type: functional
# Method in brief: (§1)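 MDA-MB-231 cells exposed 24 h. Combretastatin A-4 at 200 nM served as reference for G2/M arrest. Cells were then fixed, stained with propidium iodide, and phase distribution was read on a flow cytometer.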
# MCF7 = experiment: Growth inhibition of human MCF7 cells incubated for 3 days by SRB assay; assay type: functional, cell-based; details: MCF7, 72 h
# A549 = experiment: Growth inhibition of human A549 cells incubated for 3 days by SRB assay; assay type: functional, cell-based; details: A549, 72 h
# MDA-MB-231 [15] = experiment: Growth inhibition of human MDA-MB-231 cells incubated for 3 days by SRB assay; assay type: functional, cell-based; details: MDA-MB-231, 72 h
# MDA-MB-231 [16] = experiment: Induction of cell cycle arrest in human MDA-MB-231 cells assessed as increase in accumulation at subG1 phase at 5 times IC50 incubated for 24 hrs by propidium iodide staining based flow cytometry; assay type: functional; method in brief: as §1
Structure (SMILES),inhibition [1],IC50 (A2780 [2]) [nM],IC50 (NCI-H1650 [3]) [nM],IC50 (BGC-823 [4]) [nM],IC50 (HCT-116 [5]) [nM],IC50 (HepG2 [6]) [nM],inhibition [7],growth inhibition (GI) (HepG2 [8]),growth inhibition (GI) (A2780 [9]),growth inhibition (GI) (HCT-116 [10]),growth inhibition (GI) (NCI-H1650 [11]),growth inhibition (GI) (BGC-823 [12]),IC50 [13] [nM],Activity (Homo sapiens),IC50 (KB) [nM],Activity (MDA-MB-231 [14]),IC50 (MCF7) [nM],IC50 (A549) [nM],IC50 (MDA-MB-231 [15]) [nM],Activity (MDA-MB-231 [16])
O=C1Nc2ccc(F)cc2/C1=C\C(=O)c1c[nH]c2ccccc12,inactive,2440,6580,8990,3010,1860,inactive,,,,,,,,,,,,,
O=C1Nc2ccc(F)cc2/C1=C\C(=O)c1nccs1,inactive,,,,,,inactive,inactive,inactive,inactive,inactive,inactive,,,,,,,,
O=C1Nc2ccc(F)cc2/C1=C\C(=O)c1ccc(-n2ccnc2)cc1,inactive,,,,,,inactive,inactive,inactive,inactive,inactive,inactive,,,,,,,,
O=C1Nc2ccc(F)cc2/C1=C\C(=O)c1ccc(C2CCCCC2)cc1,inactive,2310,2730,4450,2520,2840,inactive,,,,,,,,,,,,,
O=C1Nc2ccc(F)cc2/C1=C\C(=O)c1cccs1,inactive,2750,3220,7750,1840,8780,inactive,,,,,,,,,,,,,
CC(C)CC(=O)Nc1ccc2c(c1)/C(=C/Nc1cccc(N3CCN(C)CC3)c1)C(=O)N2,inactive,3370,5870,6080,9410,5070,inactive,,,,,,,,,,,,,
CC(=O)O[C@H]1C(=O)[C@@]2(C)[C@H]([C@H](OC(=O)c3ccccc3)[C@]3(O)C[C@H](OC(=O)[C@H](O)[C@@H](NC(=O)c4ccccc4)c4ccccc4)C(C)=C1C3(C)C)[C@]1(OC(C)=O)CO[C@@H]1C[C@@H]2O [PACLITAXEL],,30,70,1,30,20,,,,,,,,,,,,,,
CN1CCC(C(=O)Nc2ccc3c(c2)/C(=C/Nc2cccc(N4CCN(C)CC4)c2)C(=O)N3)CC1,inactive,,,,4670,,inactive,inactive,inactive,,inactive,inactive,,,,,,,,
O=C1Nc2ccc(F)cc2/C1=C\C(=O)c1ccc2c(c1)OCO2,inactive,1120,1220,4090,760,2280,inactive,,,,,,> 10000,Active,> 10000,Active,> 10000,> 10000,5310,
O=C1Nc2ccc(F)cc2/C1=C\C(=O)c1cnccn1,inactive,,,,,,inactive,inactive,inactive,inactive,inactive,inactive,,,,,,,,
O=C1Nc2ccc(F)cc2/C1=C\C(=O)c1ccc(O)cc1F,inactive,1580,3460,6120,1070,3440,inactive,,,,,,,,,,,,,
O=C1Nc2ccc(F)cc2/C1=C\C(=O)c1ccco1,inactive,,,,,,inactive,inactive,inactive,inactive,inactive,inactive,,,,,,,,
O=C1Nc2ccccc2/C1=C1/Nc2ccccc2/C1=N\O,,,,,,,,inactive,inactive,inactive,inactive,inactive,5170,inactive,5340,Active,6810,5820,7590,
CN1CCN(c2cccc(N/C=C3\C(=O)Nc4ccc(NC(=O)c5cccc(F)c5)cc43)c2)CC1,inactive,2910,4280,8500,2740,6720,inactive,,,,,,,,,,,,,
O=C1Nc2ccc(F)cc2/C1=C\C(=O)c1sccc1Cl,inactive,2140,3560,2660,2450,3100,inactive,,,,,,,,,,,,,
O=C1Nc2ccc(F)cc2/C1=C\C(=O)c1cnc2ccc(Cl)nn12,inactive,2370,2730,8020,1410,3090,inactive,,,,,,,,,,,,,
O=C1Nc2ccc([N+](=O)[O-])cc2/C1=C\C(=O)c1ccc(C2CCCCC2)cc1,inactive,2090,3860,5900,2320,3990,inactive,,,,,,,,,,,,,
O=C1Nc2ccc(F)cc2/C1=C\C(=O)c1cc(Cl)sc1Cl,inactive,,,,,,inactive,inactive,inactive,inactive,inactive,inactive,,,,,,,,
O=C1Nc2ccccc2/C1=C\C(=O)c1c[nH]c2ccccc12,inactive,2080,1270,9440,860,2110,inactive,,,,,,,,,,,,,
O=C1Nc2ccc(F)cc2/C1=C\C(=O)c1ccccc1O,inactive,,,,,,inactive,inactive,inactive,inactive,inactive,inactive,,,,,,,,
O=C1Nc2ccc(F)cc2/C1=C\C(=O)c1ccc[nH]1,inactive,2170,2840,6420,1380,3120,inactive,,,,,,,,,,,,,
COc1ccc(C(=O)Nc2ccc3c(c2)/C(=C/Nc2cccc(N4CCN(C)CC4)c2)C(=O)N3)cc1,inactive,2050,1870,3170,2010,1780,inactive,,,,,,,,,,,,,
CN1CCN(c2cccc(N/C=C3\C(=O)Nc4ccc(NC(=O)c5ccc[nH]5)cc43)c2)CC1,inactive,4460,7560,,,5370,inactive,,,inactive,,inactive,,,,,,,,
CN1CCN(c2cccc(N/C=C3\C(=O)Nc4ccc(NC(=O)c5c(F)cccc5F)cc43)c2)CC1,inactive,2030,1630,2670,2150,3030,inactive,,,,,,7860,,4400,,4440,4750,4430,Active
CN1CCN(c2cccc(N/C=C3\C(=O)Nc4ccc(NC(=O)c5c(Cl)cccc5Cl)cc43)c2)CC1,inactive,2140,2170,2240,2280,2370,inactive,,,,,,,,,,,,,
